Holding throughout (type): functional
Experiment [1] has as its system 6C3HED. Description: Inhibition of tumor growth of 6C3HED lymphosarcoma tumor cell line in mice at a dose of 300 mg/kg given orally (daily x 8). As to conditions: Mus musculus, route oral. Summed up: (§1)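 C3H mice received subcutaneous 1-2 mm 6C3HED lymphosarcoma fragments, which grew for 1 day before treatment. The agent was suspended in 2.5% emulphor and given by oral gavage once daily on days 2-9. On day 10, intact tumors were measured by calipers to estimate tumor weight. Percent inhibition was taken from treated versus untreated control tumor weights, mostly with 10 mice per group.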

Experiment [2] relates to 6C3HED. Description: Inhibition of tumor growth of 6C3HED lymphosarcoma tumor cell line in mice at a dose of 150 mg/kg given orally(daily x 8). As to conditions: Mus musculus, po. Summed up: as §1
In another experiment the test system is Mus musculus. Description: Lethal dose against C3H mouse with subcutaneously implanted 6C3HED lymphosarcoma. As to conditions: sc. The procedure, abridged:
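C3H mice bearing subcutaneously implanted 6C3HED lymphosarcoma fragments (1-2 mm), grown 1 day before treatment. Compound suspended in 2.5% emulphor and given po by gavage daily × 8 (days 2-9). Deaths from drug toxicity were recorded to give the lethal dose.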

The next experiment relates to CX-1. The experiment can be described thus: Inhibition of tumor growth of CX-1 cell line at 600 mg/kg. As to conditions: Homo sapiens.
The subject of experiment [3] is 6C3HED. The experiment can be described thus: Inhibition of tumor growth of 6C3HED lymphosarcoma tumor cell line in mice at a dose of 200 mg/kg given orally(daily x 8). As to conditions: Mus musculus, po. Summed up:
as §1

Molecules are shown by their SMILES.

Among the data in ChEMBL document CHEMBL1125518, “Sulfonylureas: a new class of cancer chemotherapeutic agents” (1992) are inhibition in vivo and LD50 values, retold here.

Consider `CCc1ccc(S(=O)(=O)NC(=O)Nc2ccc(Cl)cc2)o1`, for which, in the experiment on 6C3HED [1], the inhibition in vivo – broadly, the percentage by which the read-out fell short of the control – at 300 mg/kg amounted to 80%. For the same compound, at 150 mg/kg the inhibition in vivo in the experiment with 6C3HED [2] was 57%.
For `O=C(Nc1ccc(Cl)cc1)NS(=O)(=O)c1cc(Br)c(Br)s1` the same measures were 52% and 25%.
For `CCCOc1ccc(S(=O)(=O)NC(=O)Nc2ccc(Cl)cc2)s1` the same measures were 63% and 44%.
The matching figures for `O=C(Nc1ccc(Cl)cc1)NS(=O)(=O)c1scc2c1CCC2`: 51% and 36%.
In turn, `CCc1ccsc1S(=O)(=O)NC(=O)Nc1ccc(Cl)cc1` displayed an inhibition in vivo at 300 mg/kg with 6C3HED [1] of 25%. At 150 mg/kg the inhibition in vivo with 6C3HED [2] was 21%.
For `CCCc1ccc(S(=O)(=O)NC(=O)Nc2ccc(Cl)cc2)s1`, the inhibition in vivo at 300 mg/kg in the experiment with 6C3HED [1] stood at 39%. In the experiment with 6C3HED [2], testing at 150 mg/kg gave an inhibition in vivo of 38%.
For `CC(C)c1ccc(S(=O)(=O)NC(=O)Nc2ccc(Cl)cc2)s1` the same measures were 63% and 42%.
In the experiment with 6C3HED [1], `Cc1cc(S(=O)(=O)NC(=O)Nc2ccc(Cl)cc2)sc1C` displayed an inhibition in vivo at 300 mg/kg of 73%. The compound further yielded an inhibition in vivo at 150 mg/kg with 6C3HED [2] of 42%.
The matching figures for `O=C(Nc1ccc(Cl)cc1)NS(=O)(=O)c1scc2c1CCCC2`: 15% and 0%.
The matching figures for `CCc1csc(S(=O)(=O)NC(=O)Nc2ccc(Cl)cc2)c1`: 93% and 55%.
The matching figures for `CSc1ccc(S(=O)(=O)NC(=O)Nc2ccc(Cl)cc2)s1`: 62% and 29%.
`CCOc1ccc(S(=O)(=O)NC(=O)Nc2ccc(Cl)cc2)s1` displayed an inhibition in vivo at 300 mg/kg in the experiment with 6C3HED [1] of 96%. Further, testing at 150 mg/kg in the experiment with 6C3HED [2] gave an inhibition in vivo of 69%.
On to `CCc1ccc(S(=O)(=O)NC(=O)Nc2ccc(Cl)cc2)[nH]1`, for which testing at 300 mg/kg with 6C3HED [1] gave an inhibition in vivo of 56%.
For `O=C(Nc1ccc(Cl)cc1)NS(=O)(=O)c1cccs1`, the inhibition in vivo at 300 mg/kg with 6C3HED [1] is 66%. In addition, in the experiment with 6C3HED [2], testing at 150 mg/kg gave an inhibition in vivo of 16%.
For `O=C(Nc1ccc(Cl)cc1)NS(=O)(=O)c1cc2c(s1)CCC2` the same measures were 16% and 16%.
The matching figures for `CC(C)(C)c1ccc(S(=O)(=O)NC(=O)Nc2ccc(Cl)cc2)s1`: 10% and 7%.
`COc1ccc(S(=O)(=O)NC(=O)Nc2ccc(Cl)cc2)s1` yielded an inhibition in vivo at 300 mg/kg with 6C3HED [1] of 100%. Moreover, the LD50 (as a rule, the dose at which mortality reaches 50%) in the experiment with Mus musculus came to 450 mg/kg. In the experiment with 6C3HED [2], testing at 150 mg/kg gave an inhibition in vivo of 93%. This compound registered an inhibition in vivo at 600 mg/kg in the experiment with CX-1 of 62%.
In turn, `O=C(Nc1ccc(Cl)cc1)NS(=O)(=O)c1ccc(Cl)s1` had an inhibition in vivo at 300 mg/kg with 6C3HED [1] of 89%. Moreover, the inhibition in vivo at 150 mg/kg in the experiment on 6C3HED [2] was found to be 58%.
For the compound `Cc1ccsc1S(=O)(=O)NC(=O)Nc1ccc(Cl)cc1`, the inhibition in vivo at 300 mg/kg in the experiment with 6C3HED [1] is 62%. Moreover, in the experiment with 6C3HED [2], at 150 mg/kg the inhibition in vivo was 17%.
The matching figures for `CCc1ccc(S(=O)(=O)NC(=O)Nc2ccc(Cl)cc2)s1`: 89% and 57%.
For `Cc1ccc(S(=O)(=O)NC(=O)Nc2ccc(Cl)c(Cl)c2)s1` the same measures were 61% and 24%.
The matching figures for `CCc1sc(S(=O)(=O)NC(=O)Nc2ccc(Cl)cc2)cc1C`: 58% and 26%.
For `COc1csc(S(=O)(=O)NC(=O)Nc2ccc(Cl)cc2)c1`, in the experiment with 6C3HED [1], the inhibition in vivo at 300 mg/kg came out at 69%. The compound further gave an inhibition in vivo at 150 mg/kg with 6C3HED [2] of 36%.
Compound `O=C(Nc1ccc(Cl)c(Cl)c1)NS(=O)(=O)c1cc2c(s1)CCCC2` registered an inhibition in vivo at 200 mg/kg in the experiment with 6C3HED [3] of 44%.
